The values that follow come from ChEMBL document CHEMBL4513216, “Probing the Open Global Health Chemical Diversity Library for Multistage-Active Starting Points for Next-Generation Antimalarials” (ACS Infect Dis, 2020).

The data set in a line: Toxicity liver stage against HepG2, at 10uM. Type of data set: cell-based. Also on record: test concentration 10 uM, cell line HepG2-A16-CD81EGFP. As to conditions: human, HepG2-A16-CD81EGFP cells; read-out: INHIBITION
The procedure, abridged:
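Uninfected HepG2-A16-CD81EGFP cells, 3 × 10^3 per well, 1536-well, plated on prespotted compound at 10 μM final, parasite-free screening media added to match infected plates; puromycin 10 μM positive, DMSO 0.5% negative; run in parallel with 48 h PbLuc assay at 37 °C, 5% CO2; viability by CellTiter-Glo luminescence, normalized to controls.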
Regarding `O=C1CCC(C(=O)Nc2cnn(-c3ccccc3Cl)c2)N1` (stereo not drawn), the cytotoxicity at 10 µM is -7.41%. The result for `CCc1nc(C2CCCN2CC(=O)N2CCCc3ccccc32)no1` (stereo not drawn) reads -25.2%; that for `CC(C)NC(=O)Nc1ncc(-c2cccnc2)s1`, 7.05%; that for `CCN(CC(=O)NC)S(=O)(=O)N1CCCCC1`, 1.29%. The value for `CC(C)c1noc(C(C)N2CCN(CCN3CCCC3=O)CC2)n1` (stereo not drawn) was -10.6%; that for `Cc1nn(C)c2ncc(NC(=O)N(C)Cc3cnn(C)c3)cc12` was -0.768%. With `CSC(C)(C)CNC(=O)NCc1cccc(-n2ccnc2)c1`, the cytotoxicity at 10 µM stood at 32.9%.

In the case of `c1ccc(Cc2nnc(CN3CCCC(Cn4cncn4)C3)o2)cc1` (stereo not drawn), the cytotoxicity at 10 µM was -4.51%. As to `CCC[C@H]1CN(Cc2ccc(N(C)C)nc2)C[C@@H]1NC(=O)CSC`, the cytotoxicity at 10 µM came to 7.78%. The value for `COc1ccc2[nH]cc(CCNC(=O)C3CCCN(C(C)=O)C3)c2c1` (stereo not drawn) was -5.58%; that for `COc1ccc(C(=O)N(C)Cc2nnc3ccccn23)cc1` was 3.45%; that for `Cc1ncoc1C(=O)N1CCn2c(COCC3CC3)cnc2C1C` (stereo not drawn) was -1.67%. As to `CC(CNC(=O)c1ccc(=O)[nH]n1)N1CCc2ccccc21` (stereo not drawn), the cytotoxicity at 10 µM is -8.93%. The value for `O=C(NCCc1ccccn1)NC1CCN(c2ccccc2)C1=O` (stereo not drawn) was -2.84%.

For the compound `CC(C)(CNc1ccc(S(=O)(=O)C(F)F)cc1)N1CCOCC1`, the cytotoxicity at 10 µM was determined as 26.7%.

As to `COCc1ccc(CNc2cncc(-n3cccn3)n2)cc1`, the cytotoxicity at 10 µM is 6%. For `CC(C)CN1CCC2(CC(C(=O)NCc3cccnc3)=NO2)C1` (stereo not drawn), the cytotoxicity at 10 µM was -5.99%. As for `Cc1cc(CN2CCN(Cc3ccc(C#N)cc3OC(F)F)CC2)no1`, the cytotoxicity at 10 µM worked out at 1.81%. The result for `CC1(C)CN(C(=O)Nc2ccc(Cn3cccn3)cc2)CCO1` reads 45.1%; that for `c1ccc(CCN2CCC(OCC3CCCCO3)CC2)nc1` (stereo not drawn), -4.9%; that for `CCc1cc(C(=O)NCC2CCN(Cc3cccc(C#N)c3)C2)on1` (stereo not drawn), 4.98%. `COCCNC(=O)c1cc(S(=O)(=O)N2CCCCC2)cs1`: the cytotoxicity at 10 µM is -8.94%. The value for `CC(=O)c1ccc(S(=O)(=O)NCC2CCN(c3cnccn3)CC2)cc1` was 0.723%; that for `CCc1[nH]c(C2(N)CCCC2)nc(=O)c1C` was -1.29%. The result for `CCNc1nnc(SC(C(=O)NCc2cccnc2)C(C)C)s1` (stereo not drawn) reads -13.3%; that for `Cc1ccc2nc3n(c2c1)[C@@H](CNCc1nccs1)COC3`, -4.31%; that for `Cc1cc2c(=O)n3c(nc2s1)CCN(C(=O)c1ccnn1C)CC3`, -4.08%. For `O=C(CN1CCc2[nH]c3ccccc3c2C1)NCc1ccco1`, the cytotoxicity at 10 µM is -3.04%.

`Cc1[nH]ncc1CCCNC(=O)N1CCCC(c2nncn2C)C1` (stereo not drawn): the cytotoxicity at 10 µM was -7.58%. With `Cc1cnn(CC(=O)NC2CCCc3cc(OC(F)F)ccc32)c1` (stereo not drawn), the cytotoxicity at 10 µM was -0.653%. The result for `O=C1CC2(CCN(CC3CC3)CC2)CN1Cc1cc(F)cc(F)c1` reads 2.34%. The value for `COC[C@]1(O)CCN(c2cc(C3CC3)ncn2)CC1(C)C` was -1.53%. The value for `Cc1cnn(CC2CCCN2C(=O)c2cccc(-n3cnnn3)c2)c1` (stereo not drawn) was -4.3%; that for `Cn1cc(CN2CC3(CCN(C(=O)c4cscn4)C3)C2)cn1` was -11.9%; that for `Cc1ccc2c(c1)c(C)cc(=O)n2CCC(=O)O` was -5.6%. In the case of `Cc1cc(C)n(C2CN(CC(O)c3cc(F)ccc3F)C2)n1` (stereo not drawn), the cytotoxicity at 10 µM is -15.1%.

As to `Cc1ncc(CN(C)C(=O)Nc2cccc(N3CCOC3=O)c2)s1`, the cytotoxicity at 10 µM stood at 5.31%. Regarding `CCN(C)S(=O)(=O)N1CCC(C(O)c2ccc(F)cc2)CC1` (stereo not drawn), the cytotoxicity at 10 µM is -22%. For the compound `Cc1nnc(C2Cc3ccccc3CN2Cc2ncc(Cl)n2C)o1` (stereo not drawn), the cytotoxicity at 10 µM was 8.72%. The result for `Cc1cnn(CC2CCCCN2CC(=O)Nc2nncs2)c1` (stereo not drawn) reads -0.208%; that for `C=C(C)COc1ccccc1NC(=O)N1CCOCC(CO)C1` (stereo not drawn), -1.57%; that for `O=C(C1CCCC1)N1CCN(Cc2nc(-c3ccco3)no2)CC1`, -7.84%. The result for `O=C(Cc1ccccc1F)NCC1CCN(CCc2ccccc2)C1` (stereo not drawn) reads -43.5%; that for `O=C1CSC(c2ccncc2)c2c[nH]nc2N1` (stereo not drawn), 13%; that for `Cc1cc(C)n(CC2CCCN2C(=O)c2c[nH]c(=O)c(Cl)c2)n1` (stereo not drawn), 1.53%. For `Cc1occc1C(=O)N1CCC2(CCN(Cc3cccs3)C2)CC1`, the cytotoxicity at 10 µM is -4.58%. `O=C1Nc2ccccc2CN(CC2CCCC2)C12CCNC2` (stereo not drawn): the cytotoxicity at 10 µM amounted to 7.83%.

Take `COC(=O)C(O)C1CCN(CCc2ccncc2)CC1` (stereo not drawn): the cytotoxicity at 10 µM came to 11.8%.

Consider `Cc1cc(C(=O)N(CCN(C)C)Cc2ccc(Cl)cc2)no1`, for which the cytotoxicity at 10 µM was determined as 0.242%. For the compound `Cc1ccc(-n2ccnc2)c(C(=O)NCCOCC(F)(F)F)c1`, the cytotoxicity at 10 µM is -136%. The value for `O=C1CO[C@@H]2CN(Cc3nccs3)C[C@H]2N1Cc1ccncc1` was -66.6%; that for `Cn1ccc(C(=O)N2CCN(c3cc(C#N)ccn3)CC2)cc1=O` was -14.2%. The value for `Cc1ccc(CN(C)C(=O)c2scnc2C)cc1` was -6.8%.

As to `Cn1cc(N2CCCC(Nc3ccc4c(c3)CCC(=O)N4)C2=O)cn1` (stereo not drawn), the cytotoxicity at 10 µM was -1.56%. Consider `COc1ccc(F)c(-c2ncccc2C(=O)N2C[C@@H]3CC[C@H]2C3)c1`, for which the cytotoxicity at 10 µM was -6.12%. The result for `Cc1n[nH]cc1C(=O)NCc1cccnc1N1CCc2ccccc2C1` reads 8.81%; that for `COCCCn1ccc(NC(=O)NCc2cccc(N(C)C)c2)n1`, 2.4%. For the compound `CCN(CCO)Cc1ccc(Br)c2cccnc12`, the cytotoxicity at 10 µM is 1.95%.

Consider `O=C(CN1CCCCC1Cn1cncn1)NCCc1ccsc1` (stereo not drawn), for which the cytotoxicity at 10 µM is -6.19%. `CN(C)c1nc2n(c(=O)n1)CCN2C(=O)Nc1cccc(Cl)c1`: the cytotoxicity at 10 µM is 8.19%. The result for `Cn1cccc(NC(=O)COc2ccc(Br)cc2)c1=O` reads 8.35%. The value for `Cc1cc(CN2CCN(C(C)C)C(CCO)C2)[nH]n1` (stereo not drawn) was 4.86%; that for `Cc1cncc(NCc2ccccc2N2CCOCC2)c1` was 6.02%.

Regarding `Cc1ccc(SCC(=O)NS(=O)(=O)c2ccc3c(c2)OCCO3)cc1`, the cytotoxicity at 10 µM is -22.1%. The result for `CN(C)C(=O)CN1CCC2(CC1)COc1ccccc1S(=O)(=O)N(C)C2` reads -0.259%; that for `CC(C)COC(C)C(=O)NCc1ccc(Cn2ccnc2)cc1` (stereo not drawn), -2.65%. As to `CN(C)c1ncc2c(n1)C1(CCN(Cc3ccccc3)C1)COC2` (stereo not drawn), the cytotoxicity at 10 µM is -5.07%.

As for `CCN1CCC2(CCN(c3ncccn3)CC2)C1=O`, the cytotoxicity at 10 µM turned out to be 1.26%. The result for `COCC1CN(CC2CC2)Cc2nccn2C1` (stereo not drawn) reads -76%. The value for `O=C(c1c[nH]cn1)N1CCC(n2cc(-c3ccsc3)nn2)CC1` was -14.3%; that for `COCCC(=O)N1CCC2(CN(Cc3cccc(Cl)c3)C2)C1` was -79.6%; that for `C[C@@H]1CN(C(=O)c2nc3sccn3c2-c2ncc[nH]2)C[C@H](C)O1` was 3.85%. The value for `COc1ccc(NC(=O)Cn2ccc3c(=O)n(C)ccc32)cc1OC` was -4.34%; that for `Fc1ccccc1CC1CCN(Cc2nccs2)CC1` was -6.92%. Take `O=C1c2c(O)cc(O)cc2O[C@@H](c2ccc(O)cc2)[C@@H]1O`: the cytotoxicity at 10 µM was -0.639%. Take `Cn1ccc2cc(C(=O)N3CCOCC3)ccc21`: the cytotoxicity at 10 µM is 1.91%. The value for `CCOC(=O)NC(CNC(=O)c1ccccn1)CC(C)C` (stereo not drawn) was 10.2%; that for `COCCOCC(=O)Nc1ccc(Br)cc1F` was -10.5%; that for `COc1cc(C2SCC(=O)Nc3ccsc32)cc(OC)c1O` (stereo not drawn) was 54.7%. The value for `CCOCC(O)CN1CCN(C(=O)c2ccsc2)CC1` (stereo not drawn) was 5.42%; that for `c1ccc(-c2nc3c(c(NCc4nnc5n4CCC5)n2)CCNC3)cc1` was -3.71%; that for `C[C@@H]1CN(C(=O)C2(Cn3cccn3)CC2)CC[C@@]1(O)C1CCOCC1` was 3.48%.

As for `CCS(=O)(=O)CCN1CCCC1c1noc(C2CC2)n1` (stereo not drawn), the cytotoxicity at 10 µM was -6.33%. The value for `COCCN1CC(O)CN(C(=O)c2ccc(SC)cc2)CC1=O` (stereo not drawn) was -0.53%. As for `CN(CC(=O)NC(C)(C#N)C1CC1)Cc1nc2ccccc2n1C` (stereo not drawn), the cytotoxicity at 10 µM is -3.72%. The result for `Cc1occc1C(=O)N1CCCC(C2=Nc3ccccc3S(=O)(=O)N2)C1` (stereo not drawn) reads 4.03%; that for `O=C(NCC(F)(F)F)c1ccc(-n2cncn2)nn1`, -1.66%; that for `CN(C)C[C@H]1C[C@@H](CO)CN(C(=O)CCc2nc(Cl)n[nH]2)C1`, -3.73%. The value for `CCc1nc(CC(=O)NCC(Cc2ccc(F)cc2)C(N)=O)cs1` (stereo not drawn) was -0.86%; that for `Cn1cccc1C(=O)N1CCC2(CC1)COC(COc1ccccn1)C2` (stereo not drawn) was 1.48%.

As to `CC(NCc1ccc(F)cc1)c1ccc(S(C)(=O)=O)cc1` (stereo not drawn), the cytotoxicity at 10 µM is 12.6%.

With `CCc1cnc(N2CCc3cc(C(=O)NC)c(N(C)C)nc3CC2)nc1`, the cytotoxicity at 10 µM is -125%.

Regarding `Cc1nsc(C(=O)NCCc2ccc(F)cc2)n1`, the cytotoxicity at 10 µM was -6.92%. For the compound `COc1ccc(-c2csc3c2c(N)nc(=O)n3CCCN(C)C)cc1`, the cytotoxicity at 10 µM was -54%. The value for `O=C([C@H]1C[C@H]2OCC[C@H]2N(Cc2ccccc2F)C1)N1CCCCO1` was -72.2%; that for `Cn1c(CN2CCCC(N3CCNC3=O)C2)cc(=O)n(C)c1=O` (stereo not drawn) was -5.6%; that for `CS(=O)(=O)CCC(=O)Nc1cc(Cl)c(Cl)cn1` was 4.52%. The result for `Cc1cc(C(=O)N2CCCC(Cn3cc(C4CC4)nn3)C2)nc(C)n1` (stereo not drawn) reads -0.916%.
